TAAR1 ag: human TAAR1 agonists, primary screen, Fluo-8 calcium fluorescence, CHO RD-HGA16 cells; Trace amine-associated receptor 1 (Homo sapiens), Q96RJ0; vehicle wells 0%, saturating PEA agonist 100%; activation, % at 3 µM; 360,000 compounds, 0.99% hits; AID 624467, 2012;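 active = activation above the mean activation of all test compounds in the run plus 3 SD, cut at about 38% in these data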
Target sequence (Q96RJ0 whole entry, looked up): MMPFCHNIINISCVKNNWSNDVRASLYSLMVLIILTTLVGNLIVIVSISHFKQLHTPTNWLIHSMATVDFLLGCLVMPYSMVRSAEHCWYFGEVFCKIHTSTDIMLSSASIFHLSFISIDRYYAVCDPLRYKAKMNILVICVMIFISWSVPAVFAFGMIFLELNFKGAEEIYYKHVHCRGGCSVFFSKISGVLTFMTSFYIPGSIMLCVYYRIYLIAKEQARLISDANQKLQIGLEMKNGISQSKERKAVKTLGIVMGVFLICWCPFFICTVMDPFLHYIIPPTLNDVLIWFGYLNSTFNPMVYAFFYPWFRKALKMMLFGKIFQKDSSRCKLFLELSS
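Assay system – CHO-derived RD-HGA16 cells with stable Gα16 and human TAAR1 · Compound dosing – one-point dosing at 3 µM (nominal) · Incubation – 17-24 h seeding, 75 min 37 °C dye, 30 min RT · Measured by – kinetic Fluo-8 calcium fluorescence · Control set – DMSO vehicle as 0%, PEA at EC100 as 100% · Repeats – single well for each compound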
OX1R antag-1: OX1R (HCRTR1) antagonists, primary screen, fluorescence, CHO/OX1R cells, Fluo-8 calcium, orexin A. Orexin/Hypocretin receptor type 1 (Homo sapiens), O43613. Fluo-8 calcium fluorescence. inhibition, % at 5 µM. 330,000 compounds, 0.43% hits. AID 434989, 2010;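 active = inhibition above its plate's threshold, mean inhibition of all tested compounds on the plate plus 3 SD, cut at about 37% in these data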;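 note: 0% = orexin A challenge wells and 100% = SB-334867-A antagonist wells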
Target sequence (O43613 whole entry, looked up): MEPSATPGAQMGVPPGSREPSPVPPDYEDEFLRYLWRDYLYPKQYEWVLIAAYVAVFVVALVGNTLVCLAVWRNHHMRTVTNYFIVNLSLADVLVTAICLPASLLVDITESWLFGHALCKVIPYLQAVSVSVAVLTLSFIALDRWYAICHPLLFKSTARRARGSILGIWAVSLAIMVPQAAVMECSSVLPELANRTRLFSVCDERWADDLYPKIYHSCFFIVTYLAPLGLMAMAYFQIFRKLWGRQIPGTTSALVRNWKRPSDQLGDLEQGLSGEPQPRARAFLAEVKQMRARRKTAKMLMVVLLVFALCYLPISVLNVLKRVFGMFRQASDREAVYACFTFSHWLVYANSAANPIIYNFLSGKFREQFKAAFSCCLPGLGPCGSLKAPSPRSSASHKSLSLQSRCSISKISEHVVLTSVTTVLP
GPR7 antag: GPR7 receptor antagonists, primary screen, cell-based, fluorescence, single concentration; Neuropeptides B/W receptor type 1 (Homo sapiens), P48145; GPR7-expressing cells, fluorescence antagonist assay; inhibition, % at 4.4 µM; 290,000 compounds, 1.1% hits; in the data active = inhibition above about 16%, passing the limit was not always enough;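 note: cells stimulated with the agonist NPW; 0% = agonist with vehicle and 100% = vehicle without agonist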
TAAR1 antag: human TAAR1 antagonists, primary screen, Fluo-8 calcium fluorescence, CHO RD-HGA16 cells; 360,000 compounds, 1.5% hits; inhibition, % at 3 µM; antagonist;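 active = inhibition above a per-plate cutoff, the mean inhibition of test compounds on that plate plus 3 SD, cut at about 49% in these data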;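 note: 0% = DMSO plus EC80 beta-PEA response and 100% = DMSO alone without agonist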
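System: CHO RD-HGA16 cells bearing hTAAR1. Reagent: EC80 β-phenethylamine stimulus. Schedule: seeding 17-24 h prior, 75-min 37 °C, 30-min RT dye loading. Signal: Fluo-8 intracellular calcium dye fluorescence, real-time kinetic reads. Read-out: % inhibition from peak post-agonist over basal fluorescence ratio. Benchmarks: vehicle wells and EC80 agonist wells. Replicates: n of 1.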
CHO parental Ca: ATP-evoked calcium signal inhibitors, parental CHO, primary screen, counter-screen for OX1R antagonist project, cell-based, fluorescence, Fluo-8 calcium dye | parental CHO-K1, ATP-induced calcium, Fluo-8 fluorescence | inhibition, % at 5.6 µM | 330,000 compounds, 0.63% hits;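 active = inhibition above that plate's mean sample inhibition plus 3 SD, cut at about 26% in these data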;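 note: 0% = ATP-challenged DMSO wells and 100% = DMSO wells without ATP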
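test system = CHO parental line | reagent = ATP stimulus | measured by = intracellular calcium via Fluo-8 no-wash fluorescent dye | control set = ATP and no-ATP DMSO wells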
OX1R antag-2: antagonists of human orexin 1 receptor (OX1R) | inhibition, % at 6.6 µM | Orexin/Hypocretin receptor type 1 (Homo sapiens), O43613 | 330,000 compounds, 1.8% hits | AID 485270, 2010 | OX1R-expressing cells, FRET antagonist read-out; in the data active = inhibition mostly above about 38%, no sharp cut-off; inactive = mostly below about 40%;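 note: 0% = agonist challenge alone and 100% = reference antagonist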
OX1R Fluo8 conf: OX1R (HCRTR1) antagonists, confirmation, fluorescence, CHO/OX1R cells, Fluo-8 calcium, orexin A. shares compounds with OX1R antag-1. orexin A calcium Fluo-8 fluorescence. inhibition, % at 5 µM. 1,100 compounds, 38% hits; in the data active = inhibition above about 29%;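 note: 0% = agonist challenge alone and 100% = reference antagonist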
CHO Ca counter: ATP-evoked calcium inhibition in parental CHO, counter-screen for OX1R antagonist project, cell-based, fluorescence, CHO-K1, triplicate. shares compounds with OX1R antag-1. ATP-induced calcium, Fluo-8 fluorescence. inhibition, % at 5.6 µM. 1,100 compounds, 9.3% hits. AID 492965, 2010;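 active = inhibition above a per-plate limit, the mean inhibition of that plate's test compounds plus 3 SD, cut at about 25% in these data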;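 note: 0% = ATP challenge with DMSO and 100% = DMSO without ATP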
OX1R HTRF conf: OX1R (HCRTR1) antagonists, confirmation, cell-based, HTRF; shares compounds with OX1R antag-2; OX1R-expressing cells, HTRF antagonist assay; inhibition, % at 6.6 µM; 1,800 compounds, 49% hits; AID 492964, 2010; in the data active = inhibition above about 55%;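 note: CHO cells expressing OX1R stimulated with orexin A at about EC80; 0% = agonist challenge alone and 100% = reference antagonist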
CHO-K1 HTRF: signal inhibition in parental CHO-K1 cells, counter-screen for OX1R antagonist project, cell-based, HTRF. shares compounds with OX1R antag-2. 1,800 compounds, 48% hits. AID 493232, 2011. inhibition, % at 6.6 µM. HTRF counterscreen; in the data active = inhibition above about 17%;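 note: 0% = agonist challenge with vehicle and 100% = vehicle alone without agonist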
The depositor's hits bear a star. Rows were chosen to be rich in hits. Some 4.6% of all compounds tested hit in one or more screens of this group.

What do the screens show for `C=CCn1c(SCc2ccc(C(=O)Nc3nccs3)cc2)nnc1-c1ccc(C)c(Cl)c1`?
TAAR1 ag: 8.1; OX1R antag-1: 70.5*; GPR7 antag: -7.7; TAAR1 antag: 64.8*; CHO parental Ca: 2.8; OX1R antag-2: 79.3*; OX1R Fluo8 conf: 68.9*; CHO Ca counter: 18.0; OX1R HTRF conf: 82.0*; CHO-K1 HTRF: 1.4

What do the screens show for `CCN1CCN(Cc2ccc(NC(=O)c3ccc(C)c(/C=C/c4cnc(Nc5cc(N6CCNCC6)nc(C)n5)cn4)c3)cc2C(F)(F)F)CC1`?
OX1R antag-1: -7.5; GPR7 antag: -2.5; CHO parental Ca: -13.2; OX1R antag-2: 27.7

Results for CCc1ccc(/C=C2/Sc3ccccc3N(CC(=O)NCC3CCCO3)C2=O)cc1 (stereo not drawn) ?
TAAR1 ag: -0.2; OX1R antag-1: 84.2*; GPR7 antag: 7.7; TAAR1 antag: 42.0; CHO parental Ca: 13.0; OX1R antag-2: 95.1*; OX1R Fluo8 conf: 44.9*; CHO Ca counter: -14.5; OX1R HTRF conf: 86.9*; CHO-K1 HTRF: 5.5

Results for COc1ccc(/C=C(/NC(=O)c2ccccc2)C(=O)NC2CCS(=O)(=O)C2)cc1 (stereo not drawn) ?
TAAR1 ag: 3.0; OX1R antag-1: -2.1; GPR7 antag: -13.3; TAAR1 antag: 3.3; CHO parental Ca: 1.2; OX1R antag-2: 28.4

Results for COc1ccc(NC(=O)CSc2nc3sc(C)cc3c(=O)n2C)c(OC)c1 ?
TAAR1 ag: -1.0; OX1R antag-1: 42.6*; GPR7 antag: -0.5; TAAR1 antag: -4.8; CHO parental Ca: -8.0; OX1R antag-2: 88.4*; OX1R Fluo8 conf: 30.9*; CHO Ca counter: -15.6; OX1R HTRF conf: 85.8*; CHO-K1 HTRF: -15.1

What do the screens show for `O=C(NC1CC1)C1CCN(C(=O)c2ccccc2Cl)CC1`?
TAAR1 ag: 2.6; OX1R antag-1: -15.2; GPR7 antag: -3.6; TAAR1 antag: 3.2; CHO parental Ca: -6.5; OX1R antag-2: 10.6

How did CCc1nc2c(OCCOC)cccn2c1N(C)C(=O)c1ccc(C)cc1 do in these assays?
TAAR1 ag: 1.1; TAAR1 antag: -7.1

What do the screens show for `Cc1ccc(-c2noc(Cn3cc(S(=O)(=O)N4CCCC4)ccc3=O)n2)cc1`?
TAAR1 ag: 1.6; OX1R antag-1: -17.9; TAAR1 antag: -6.5; CHO parental Ca: -18.3; OX1R antag-2: 4.4

How did COc1ccc(/C=C/C(=O)OCC(=O)c2c(C)[nH]c3ccccc23)cc1OC do in these assays?
TAAR1 ag: 1.5; OX1R antag-1: 49.2*; GPR7 antag: 4.7; TAAR1 antag: -7.1; CHO parental Ca: -15.0; OX1R antag-2: 76.0*; OX1R Fluo8 conf: 43.8*; CHO Ca counter: -10.4; OX1R HTRF conf: 80.0*; CHO-K1 HTRF: 3.2

What do the screens show for `O=C(Nc1ccc2c(c1)N(S(=O)(=O)c1cccs1)CCC2)c1c(F)cccc1F`?
TAAR1 ag: 2.2; OX1R antag-1: 19.9; TAAR1 antag: -41.0; CHO parental Ca: -2.5; OX1R antag-2: 68.6*; OX1R Fluo8 conf: 37.2*; CHO Ca counter: 0.8; OX1R HTRF conf: 65.8*; CHO-K1 HTRF: 3.2

What do the screens show for `Cc1ccc(S(=O)(=O)Nc2nc(-c3ccccc3)cs2)cc1`?
TAAR1 ag: 2.4; OX1R antag-1: -8.0; GPR7 antag: -16.4; TAAR1 antag: -23.3; CHO parental Ca: 17.5; OX1R antag-2: 8.1

How did Cc1cccc(NC(=O)/C(C#N)=C\c2cn(CC(=O)O)c3ccccc23)c1 do in these assays?
TAAR1 ag: 3.8; OX1R antag-1: 42.6; GPR7 antag: -9.9; TAAR1 antag: 12.1; CHO parental Ca: -14.4; OX1R antag-2: 82.7*; OX1R Fluo8 conf: 37.2*; CHO Ca counter: 3.2; OX1R HTRF conf: 78.2*; CHO-K1 HTRF: 3.6

What do the screens show for `CC(C)Oc1cccc(-c2cc(C(=O)N3CCN(S(C)(=O)=O)CC3)c3ccccc3n2)c1`?
TAAR1 ag: 18.8; OX1R antag-1: -40.4; GPR7 antag: -6.2; TAAR1 antag: 43.4; CHO parental Ca: -16.3; OX1R antag-2: 25.8

How did O=C(Nc1ccc(Cc2ccncc2)cc1)c1cccc([N+](=O)[O-])c1 do in these assays?
TAAR1 ag: 6.2; OX1R antag-1: -0.8; GPR7 antag: -0.4; TAAR1 antag: 28.7; CHO parental Ca: 7.8; OX1R antag-2: 7.9

How did CCN(CC)c1ccc(/C=N/NC(=O)c2ccc(Br)o2)cc1 do in these assays?
TAAR1 ag: -0.5; OX1R antag-1: 31.0; GPR7 antag: -7.8; TAAR1 antag: 26.1; CHO parental Ca: -11.2; OX1R antag-2: 91.5*; OX1R Fluo8 conf: 55.4*; CHO Ca counter: 3.8; OX1R HTRF conf: 90.4*; CHO-K1 HTRF: 7.9

How did Cc1noc(C)c1COC(=O)c1ccc2c(c1)S(=O)(=O)c1ccccc1C2=O do in these assays?
TAAR1 ag: 13.8; OX1R antag-1: 59.4*; GPR7 antag: -9.2; TAAR1 antag: -0.6; CHO parental Ca: -18.4; OX1R antag-2: 111.0*; OX1R Fluo8 conf: 64.7*; CHO Ca counter: -9.5; OX1R HTRF conf: 102.3*; CHO-K1 HTRF: 17.3*

Results for O=C(C1CCCN1S(=O)(=O)c1cccc2cccnc12)N1CCn2c1nc1ccccc12 (stereo not drawn) ?
OX1R antag-1: 44.9*; GPR7 antag: -9.3; CHO parental Ca: -6.0; OX1R antag-2: 95.9*; OX1R Fluo8 conf: 53.5*; CHO Ca counter: -4.8; OX1R HTRF conf: 89.6*; CHO-K1 HTRF: 1.9
